Source: PubChem BioAssay
DENV2 CPE rescue: inhibitors of DENV2 cytopathic effect, primary screen, cell-based, plate reader, single concentration. DENV2-infected cells, cytopathic effect rescue. CPE inhibition, % at 9.99 µM. 350,000 compounds, 1.7% hits. AID 651640, 2012; in the data active means CPE inhibition above about 20%, passing the limit was not always enough; inconclusive means no clear call, values can overlap the other calls; tested in BHK-21 cells;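 further: 0% = median of neutral control wells and 100% = median of positive control wells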
C2C12 statin: suppressors of statin myotoxicity in C2C12 myotubes, primary screen, cell-based, single point, plate reader | 330,000 compounds, 0.78% hits | C2C12 myotubes + simvastatin, ATP luminescence, 48 h; scaled: DMSO 0, geranylgeraniol control 100 | rescue of ATP level, % at 7.49 µM;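 active means mean ATP rescue above about 67%, or every replicate alone reaching that limit, limit read from the data, passing the limit was not always enough; inconclusive means no clear call, values can overlap the other calls; inactive means mean under the limit and some replicate under it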;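 further: myotubes were challenged with 10 µM simvastatin during compound exposure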
SIRT5 inh: SIRT5 desuccinylase inhibitors, primary screen, biochemical, fluorescence imaging, single point, set 5. NAD-dependent protein deacylase sirtuin-5, mitochondrial (Homo sapiens), Q9NXA8. Purified SirT5, succinyl-peptide AMC, trypsin-coupled fluorescence. inhibition, % at 15 µM. 330,000 compounds, 1.1% hits; in the data active means inhibition above about 15%; inconclusive means no clear call, values can overlap the other calls
Target sequence (Q9NXA8 whole entry, looked up): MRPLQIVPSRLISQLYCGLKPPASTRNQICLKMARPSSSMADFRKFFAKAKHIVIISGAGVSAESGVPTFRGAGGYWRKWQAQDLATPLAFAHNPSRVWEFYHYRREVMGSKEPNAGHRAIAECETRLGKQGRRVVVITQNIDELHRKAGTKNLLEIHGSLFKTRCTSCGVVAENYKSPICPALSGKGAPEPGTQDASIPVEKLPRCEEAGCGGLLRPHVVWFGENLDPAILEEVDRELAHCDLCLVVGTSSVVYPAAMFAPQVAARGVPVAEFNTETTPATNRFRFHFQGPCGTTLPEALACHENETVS
PGC1a acetyl inh: inhibitors of PGC1a acetylation signal, primary screen, cell-based, U2OS, AlphaScreen, inhibitor mode. AlphaScreen anti-acetyl-lysine; with virally co-expressed GCN5 acetyltransferase. inhibition, % at 15.6 µM. 350,000 compounds, 0.17% hits. AID 651687, 2012;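 active means every replicate shows inhibition of at least 40%; inconclusive means mean inhibition at least 40% but some replicate below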;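 further: 0% = neutral control wells and 100% = positive control wells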
S100A4 MyoIIA: inhibitors of S100A4-myosin IIA peptide binding, primary screen, biochemical, fluorescence polarization, TAMRA-MyoIIA peptide; Protein S100-A4 (Homo sapiens), P26447; inhibition, % at 10.7 µM; 360,000 compounds, 0.14% hits; AID 652163, 2013;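 active means mean inhibition of at least 70% across replicates, with every replicate also reaching that level; inconclusive means mean inhibition reaches 70% but some replicates fall short; inactive means mean inhibition below 70%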
Target sequence (P26447 whole entry, looked up): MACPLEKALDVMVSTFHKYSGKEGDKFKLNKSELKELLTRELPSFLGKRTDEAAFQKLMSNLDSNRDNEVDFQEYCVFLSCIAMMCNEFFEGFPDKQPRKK
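Material: S100A4 monomer protein | Medium: HEPES pH 7.2 with CaCl2, KCl, NaCl, DTT, Triton | Reagent: Labelled myosin peptide probe, 5 nM | Doses: One dose per compound | Times: 5 min incubation before reading | Benchmarks: Neutral control DMSO, positive control TFP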
* marks the source's active call; other numbers are inactive results; ? = inconclusive; · = no result given; + = active, no number. An excerpt weighted towards active compounds, which were near 2.9% of everything screened.

SMILES	DENV2 CPE rescue	C2C12 statin	SIRT5 inh	PGC1a acetyl inh	S100A4 MyoIIA
Cc1cc2ccccc2n1CCNC(=O)c1ccc(Br)o1	12.3	-5.0	-0.6	·	89.8*
C[C@@H]1CCCCO[C@H](CN(C)S(=O)(=O)c2ccc(Cl)cc2)[C@@H](C)CN([C@@H](C)CO)C(=O)c2cc(NC(=O)Nc3ccc(F)cc3)ccc2O1	23.4*	·	2.5	14.9	0.4
COc1cccc(/C=N\NC(=O)c2cc(OCC(F)(F)F)ccc2OCC(F)(F)F)c1	·	124.4*	·	0.5	·
CO[C@@H]1CN(C)C(=O)c2ccc(NC(=O)Nc3cccc(F)c3)cc2OC[C@@H](C)N(C(C)=O)C[C@H]1C	109.2*	5.0	1.9	-6.0	·
CN(C)C(=O)C[C@@H]1CC[C@H]2[C@@H](COc3ccc(NC(=O)c4ccc(F)cc4)cc3C(=O)N2C)O1	-2.2	-14.0	7.1	·	-4.6
Cc1ccc(S(=O)(=O)Nc2ccc3c(c2)C(=O)N([C@H](C)CO)C[C@@H](C)[C@@H](CN(C)S(=O)(=O)c2ccc(Cl)cc2)OCCCC[C@H](C)O3)cc1	-5.5	·	·	-13.4	·
CC1CC/C(=C\c2ccc3c(c2)OCO3)C(=O)/C1=C/c1ccc2c(c1)OCO2 (centres undefined)	·	206.9*	·	6.2	·
Cc1cc(C(=O)N/N=C2/CC(C)CC(C)(C)C2)c(C)o1 (centres undefined)	-0.7	-9.0	41.3*	-2.0	-3.7
COc1ccccc1C#Cc1ccc2c(c1)[C@@H]1[C@@H](CCN1C(=O)Cc1ccccc1)[C@@H](CO)N2	-6.7	21.3	6.8	6.9	-0.3
Cc1cccc(C)c1NC(=O)CN(Cc1ccccc1)Cc1ccccc1	2.3	7.7	34.4*	-15.8	-2.6
Cn1cccc1CN1CCC[C@]2(N[C@H](c3ccccc3)[C@@H]3C(=O)N(Cc4ccccc4)C(=O)[C@@H]32)C1=O	40.7*	-3.7	0.7	-26.8	-1.6
O=C(C[C@@H]1C[C@@H]2c3cc(NC(=O)CC4CC4)ccc3O[C@@H]2[C@H](CO)O1)NCc1ccccc1F	-3.1	-3.3	-3.4	0.9	-35.5
CN(C)c1ccc(NS(=O)(=O)c2ccc(-c3csnn3)cc2)cc1	0.4	·	·	-9.5	-1.4
COc1cccc(C(=O)Nc2ccc3c(c2)C(=O)N(C)C[C@H](OC)[C@@H](C)CN(C(C)=O)[C@H](C)CO3)c1	64.5*	6.1	-0.9	-2.8	-1.5
C[C@@H]1CN([C@H](C)CO)S(=O)(=O)c2ccc(C#CC3CC3)cc2O[C@@H]1CN(C)C(=O)c1cccc(F)c1	-3.0	0.2	6.0	-4.3	7.6
COc1ccc(CNC(=O)C2CCN(C(=O)c3ccc(-c4ccccc4)cc3)CC2)cc1	3.2	2.6	-0.1	8.3	-20.2
C[C@@H]1CCCCO[C@@H](CN(C)S(=O)(=O)c2ccc(F)cc2)[C@H](C)CN([C@@H](C)CO)C(=O)c2cc(NC(=O)Nc3cccc4ccccc34)ccc2O1	-11.6	83.6*	1.6	-19.5	-20.1
Cc1ccc(S(=O)(=O)Nc2cccc3c2O[C@H](CN(C)C(=O)NC(C)C)[C@@H](C)CN([C@@H](C)CO)C3=O)cc1	-3.9	-2.2	-2.1	1.1	-5.7
COc1ccc(SC[C@H](C)CN2CC[C@H](NC(=O)OCc3ccccc3)CCC2=O)cc1	-1.4	14.4	-3.3	·	13.3
CC(C)NC(=O)N[C@@H]1C=C[C@H](CC(=O)NCc2ccc(Oc3ccccc3)cc2)O[C@H]1CO	?	2.2	-4.0	2.8	-3.0
Cc1ccc(S(=O)(=O)Nc2ccc3c(c2)C(=O)N([C@H](C)CO)C[C@@H](C)[C@@H](CN(C)C(=O)NC(C)C)OCCCC[C@@H](C)O3)cc1	0.7	·	7.1	·	106.9*
C[C@H]1CN([C@@H](C)CO)C(=O)c2cccc(NC(=O)c3ccncc3)c2O[C@H]1CN(C)S(C)(=O)=O	6.1	1.4	-0.3	8.1	-3.9
C[C@@]12C(C[C@H](O)[C@@]34C[C@@H](CCC13)[C@@H](CO)C4=O)[C@](C)(C(=O)O)CC[C@@H]2O (some centres undefined)	5.1	0.4	-3.9	-7.1	0.0
CO[C@H]1CN(C)C(=O)c2ccc(NS(=O)(=O)c3ccccc3)cc2OC[C@H](C)N(Cc2ccccn2)C[C@@H]1C	35.6*	14.1	·	-4.9	-10.1
O=C(Nc1ccn(CC(=O)N2CCN(c3ccccn3)CC2)c(=O)n1)OCc1ccccc1	118.8*	-2.8	·	-2.2	2.8
SMILES	DENV2 CPE rescue	C2C12 statin	SIRT5 inh	PGC1a acetyl inh	S100A4 MyoIIA
O=C(c1ccccc1)N1CC(=O)N2[C@@H](CO)[C@H](c3ccc(C#Cc4ccccc4)cc3)[C@@H]2C1	-1.5	·	2.7	-3.2	-4.3
Cc1noc(C)c1S(=O)(=O)Nc1ccc2c(c1)C(=O)N([C@H](C)CO)C[C@@H](C)[C@H](CN(C)Cc1ccc(Cl)c(Cl)c1)OCCCC[C@@H](C)O2	-0.3	-69.1	17.0*	-5.4	-15.8
O=C(C[C@@H]1CC[C@@H]2[C@H](COC[C@H](O)CN2S(=O)(=O)c2cccc(Cl)c2)O1)NCc1ccc2c(c1)OCO2	12.8	23.2	3.3	7.0	4.8
COCCNC(=O)C[C@H]1C[C@@H]2c3cc(NC(=O)Nc4ccc(OC)cc4)ccc3O[C@@H]2[C@H](CO)O1	?	-3.4	·	-3.8	5.7
Cc1ccc(S(=O)(=O)NCc2ccccc2)cc1C(=O)N1CCN(S(=O)(=O)c2ccccc2F)CC1	58.1*	6.6	·	-8.8	-1.1
COCCNC(=O)CCCn1c(=O)c2cc(OC)c(OC)cc2n(CC(=O)Nc2ccccc2OC)c1=O	7.6	1.3	0.6	-10.0	2.9
CCOC(=O)[C@@H]1[C@H]2COc3cc(OC)ccc3[C@@H]2N2C(=O)N(c3cccc(Cl)c3)C(=O)[C@]12C	·	17.3	·	-10.2	·
Cc1ccc(CNC(=O)c2cccc3c2C(=O)c2ccc(N4CCCCC4)cc2S3(=O)=O)cc1	·	29.6	·	·	6.7
COc1cccc(C#Cc2ccc3c(c2)[C@H]2[C@H](CCN2S(=O)(=O)c2cccc(OC)c2)[C@H](CO)N3)c1	38.0*	·	8.2	-1.1	-13.3
CCCCC[C@@H](C)N1C[C@H](COCc2ccccc2)Oc2cc(N3CCC[C@@H]3CO)ccc2S1(=O)=O	-9.7	·	26.5*	·	-9.8
CCCC(=O)Nc1ccc2c(c1)C(=O)N(C)C[C@H](OC)[C@@H](C)CN(C(=O)c1ccncc1)[C@@H](C)CO2	0.7	-11.7	1.2	-0.7	2.0
C[C@@H]1CN([C@@H](C)CO)C(=O)c2cc(-c3cccc(F)c3)cnc2O[C@H]1CN(C)C(=O)C1CCCCC1	16.5	-3.0	1.8	-3.1	67.9
COc1ccc(C(=O)N2CCC(C(=O)NCc3ccccn3)CC2)cc1	·	113.5*	·	-1.4	·
Cc1ccc(S(=O)(=O)Nc2ccc3c(c2)C(=O)N([C@H](C)CO)C[C@H](C)[C@@H](CN(C)C(=O)Nc2cccc4ccccc24)O3)cc1	40.7*	-0.5	-3.0	2.7	1.9
COCCNC(=O)C[C@@H]1CC[C@@H]2[C@H](COc3ccc(NC(=O)C4CCOCC4)cc3C(=O)N2C)O1	0.4	-29.3	3.8	1.6	10.4
CCc1noc(C)c1C(=O)NNC(=O)COc1ccc(C)cc1	-8.4	15.7	15.1*	·	-29.1
CCOC(=O)[C@H]1[C@H]2COc3cc(OC)ccc3[C@@H]2N2C(=O)CN(Cc3ccco3)C(=O)[C@@]12C	29.6*	-4.1	-0.1	2.8	-12.5
CO[C@@H]1CN(C)C(=O)c2cc(NC(=O)C3CCC3)ccc2OC[C@@H](C)NC[C@H]1C	-5.2	-10.3	-4.4	·	17.0
COc1ccc(C#Cc2ccc3c(c2)[C@H]2[C@H](CCN2C(=O)c2ccccc2F)[C@H](CO)N3)cc1	-2.8	5.1	5.9	5.4	6.6
COc1ccc(NC(=O)Nc2ccc3c(c2)C(=O)N([C@@H](C)CO)C[C@@H](C)[C@H](CN(C)S(=O)(=O)c2ccc(F)cc2)OCCCC[C@@H](C)O3)cc1	-9.2	·	15.4*	-2.7	-15.4
O=C(N[C@H]1CC[C@@H](CCNC(=O)C2CCCC2)O[C@H]1CO)c1ccccn1	43.6*	0.7	4.2	1.0	0.1
